Laboratory results as given in ChEMBL document CHEMBL3600357 (J Med Chem, 2015).
Activity calls are given as the source filed them. No cut-off for these calls is given here.

Key:
[1] = Tmax in cynomolgus monkey at 0.3 mg/kg, po; assay type: ADME, organism-based, Macaca fascicularis; settings: in vivo
[2] = AUC (0 to 24 hrs) in human SJSA1 cells xenografted rat assessed as mouse survival at 30 mg/kg, po qd; assay type: ADME, organism-based, SJSA-1; set-up: time < 24 hr, dose 30 mg/kg, route oral; settings: in vivo
How it was run: (§1)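 Rats bearing MDM2-amplified human SJSA-1 tumors, dosed orally either daily or 3qw (Monday, Wednesday, Friday). Plasma exposure reported as AUC0-24, plus AUC0-48 for the 3qw schedule.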

Rattus norvegicus [3] = experiment: In-vivo inhibition of MDM2/p53 interaction in human SJSA1 cells xenografted rat assessed as increase in p21 mRNA level at 30 mg/kg, po measured within 72 hrs post dose by qRT-PCR method; assay type: functional, organism-based; settings: SJSA-1
How it was run: (§2)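 SJSA-1 (MDM2-amplified) tumour-bearing rats were dosed at 30 mg/kg. Tumour samples were collected over time, and p21, MDM2 and PUMA mRNA were measured as p53 pharmacodynamic markers, alongside compound levels.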

[4] = target: E3 ubiquitin-protein ligase Mdm2 (Mus musculus, UniProt P23804); experiment: Inhibition of mouse MDM2 by TR-FRET assay
Rattus norvegicus [5] = experiment: In-vivo inhibition of MDM2/p53 interaction in human SJSA1 cells xenografted rat assessed as increase in PUMA mRNA level at 30 mg/kg, po measured within 72 hrs post dose by qRT-PCR method; assay type: functional, organism-based; settings: SJSA-1; how it was run: as §2
[6] = Cmax in beagle dog at 0.3 mg/kg, po; assay type: ADME, organism-based, Canis lupus familiaris; set-up: dose 0.3 mg/kg, route oral; settings: in vivo
Cynomolgus monkey [7] = experiment: Oral bioavailability in cynomolgus monkey at 0.3 mg/kg; assay type: ADME, organism-based, Macaca fascicularis; settings: in vivo
SJSA-1 [8] = experiment: Antitumor activity against human SJSA1 cells xenografted in rat assessed as reduction tumor growth dosed orally three times per week; assay type: functional, organism-based
How it was run: (§3)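 SJSA-1 tumour-bearing rats were treated either daily or 3qw (Monday, Wednesday and Friday) across a range of doses, and tumour growth was followed over the treatment course. Plasma AUC0-24 was also determined, along with AUC0-48 for the 3qw schedule.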

Rattus norvegicus [9] = experiment: Toxicity in human SJSA1 cells xenografted rat assessed as change in body weight at 10 mg/kg, po qd (reference value: 1.9 to 6.8%); assay type: organism-based, SJSA-1; settings: in vivo
Rattus norvegicus [10] = experiment: Toxicity in human SJSA1 cells xenografted dosed rat assessed as induction of histopathological changes dosed orally on daily basis under q24h regime; assay type: organism-based, SJSA-1; settings: in vivo, po
How it was run: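 Rats bearing MDM2-amplified SJSA-1 human tumours, treated daily. Tolerability was monitored during treatment. Histopathology for compound-related findings was performed at the 30 mg/kg daily dose.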

[11] = AUC (0 to 24 hrs) in human SJSA1 cells xenografted rat assessed as mouse survival at 30 mg/kg, po dosed 3 times per week; assay type: ADME, organism-based, SJSA-1; set-up: dose 30 mg/kg, time < 24 hr, route oral; settings: in vivo; how it was run: as §1
Rattus norvegicus [12] = experiment: Volume of distribution at steady state in Sprague-Dawley rat at 1 mg/kg, iv; assay type: ADME, organism-based; settings: in vivo
Rattus norvegicus [13] = experiment: Oral bioavailability in Sprague-Dawley rat at 3 mg/kg; assay type: ADME, organism-based; settings: in vivo
How it was run: (§4)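 Sprague-Dawley rats. IV dose given as a solution in NMP:PEG200 (10:90); 3 mg/kg PO given as a suspension in CMC:water:Tween (0.5:99:0.5). AUC and Cmax dose-normalized to 1 mg/kg. Mean ± SD from four rats.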

Rattus norvegicus [14] = experiment: Toxicity in human SJSA1 cells xenografted rat assessed as change in body weight at 30 mg/kg, po dosed three times per week (reference value: 1.9 to 6.8%); assay type: organism-based, SJSA-1; settings: in vivo
Rattus norvegicus [15] = species on record: Rattus norvegicus; experiment: Toxicity in female rat assessed as changes in adrenal gland parameters; assay type: organism-based; settings: in vivo
[16] = target: T1, Apoptosis regulator Bcl-2 (Homo sapiens, UniProt P10415); experiment: Inhibition of Bcl2 (unknown origin) assessed as inhibition of Bcl2-Bak interaction by TR-FRET assay
[17] = Volume of distribution at steady state in beagle dog at 0.1 mg/kg, iv; assay type: ADME, organism-based, Canis lupus familiaris; settings: in vivo, read-out: Vdss
[18] = target: T1, Apoptosis regulator Bcl-2; experiment: Inhibition of Bcl2 (unknown origin) assessed as inhibition of Bcl2-Bad interaction by TR-FRET assay
[19] = target: Induced myeloid leukemia cell differentiation protein Mcl-1 (Homo sapiens, UniProt Q07820); experiment: Inhibition of Mcl1 (unknown origin) assessed as inhibition of Mcl1-Bak interaction by TR-FRET assay
Mus musculus [20] = experiment: AUC in OF1 mouse at 3 mg/kg, po; assay type: ADME, organism-based; settings: in vivo
[21] = Inhibition of cell proliferation of human SJSA1 cells expressing p53; settings: SJSA-1
Rattus norvegicus [22] = species on record: Rattus norvegicus; experiment: Toxicity in rat assessed as changes in testes parameters; assay type: organism-based, Testis; settings: in vivo
Rattus norvegicus [23] = experiment: In-vivo inhibition of MDM2/p53 interaction in human SJSA1 cells xenografted rat assessed as increase in MDM2 mRNA level at 30 mg/kg, po measured within 72 hrs post dose by qRT-PCR method; assay type: functional, organism-based; settings: SJSA-1; how it was run: as §2
[24] = target: E3 ubiquitin-protein ligase Mdm2 (Canis lupus familiaris, UniProt P56950); experiment: Inhibition of dog MDM2 by TR-FRET assay
Rattus norvegicus [25] = experiment: AUC in Sprague-Dawley rat at 3 mg/kg, po; assay type: ADME, organism-based; settings: in vivo; how it was run: as §4
[26] = Octanol water partition coefficient, logP of the compound; assay type: physicochemical
Rattus norvegicus [27] = experiment: Toxicity in human SJSA1 cells xenografted rat assessed as mouse survival at 5 mg/kg, po qd; assay type: organism-based, SJSA-1; settings: in vivo
How it was run: (§5)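 Tolerability was monitored in SJSA-1 tumour-bearing rats during the daily and 3qw (Monday, Wednesday, Friday) treatment schedules. Histopathology was done on all 3qw doses and on the 30 mg/kg daily group.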

[28] = AUC (0 to 24 hrs) in human SJSA1 cells xenografted rat assessed as mouse survival at 5 mg/kg, po qd; assay type: ADME, organism-based, SJSA-1; set-up: time < 24 hr, dose 5 mg/kg, route oral; settings: in vivo; how it was run: as §1
Mus musculus [29] = experiment: Oral bioavailability in OF1 mouse at 3 mg/kg; assay type: ADME, organism-based; settings: in vivo
[30] = Protein binding in OF1 mouse plasma by equilibrium dialysis method; assay type: ADME, cell-free; settings: read-out: PPB
SJSA-1 [31] = experiment: Antitumor activity against human SJSA1 cells xenografted in rat assessed as reduction tumor growth dosed orally on daily basis under q24h regime; assay type: functional, organism-based; how it was run: as §3
SJSA-1 [32] = experiment: Inhibition of cell proliferation of human SJSA1 cells
[33] = AUC (0 to 24 hrs) in human SJSA1 cells xenografted rat assessed as mouse survival at 70 mg/kg, po dosed 3 times per week; assay type: ADME, organism-based, SJSA-1; set-up: time < 24 hr, dose 70 mg/kg, route oral; settings: in vivo; how it was run: as §1
Rattus norvegicus [34] = experiment: Toxicity in human SJSA1 cells xenografted rat assessed as change in body weight at 5 mg/kg, po qd (reference value: 1.9 to 6.8%); assay type: organism-based, SJSA-1; settings: in vivo
Rattus norvegicus [35] = species on record: Rattus norvegicus; experiment: Toxicity in rat assessed as induction of structural changes in testes tubular epithelium; assay type: organism-based, Testis; settings: in vivo
HCT-116 = experiment: Inhibition of cell proliferation of human HCT116 cells deficient with p53 gene
[36] = AUC (0 to 48 hrs) in human SJSA1 cells xenografted rat assessed as mouse survival at 70 mg/kg, po dosed 3 times per week; assay type: ADME, organism-based, SJSA-1; set-up: time < 48 hr, dose 70 mg/kg, route oral; settings: in vivo; how it was run: as §1
Rattus norvegicus [37] = species on record: Rattus norvegicus; experiment: Toxicity in male rat assessed as changes in adrenal gland parameters; assay type: organism-based; settings: in vivo
Rattus norvegicus [38] = experiment: Toxicity in human SJSA1 cells xenografted rat assessed as change in body weight at 20 mg/kg, po qd (reference value: 1.9 to 6.8%); assay type: organism-based, SJSA-1; settings: in vivo
[39] = Terminal half life in OF1 mouse at 1 mg/kg, iv; assay type: ADME, organism-based; settings: in vivo, read-out: beta t1/2 (converted)
Cynomolgus monkey [40] = experiment: AUC in cynomolgus monkey at 0.3 mg/kg, po; assay type: ADME, organism-based, Macaca fascicularis; settings: in vivo
Rattus norvegicus [41] = experiment: Toxicity in human SJSA1 cells xenografted rat assessed as mouse survival at 10 mg/kg, po qd; assay type: organism-based, SJSA-1; settings: in vivo; how it was run: as §5

T1 sequence (P10415 whole entry): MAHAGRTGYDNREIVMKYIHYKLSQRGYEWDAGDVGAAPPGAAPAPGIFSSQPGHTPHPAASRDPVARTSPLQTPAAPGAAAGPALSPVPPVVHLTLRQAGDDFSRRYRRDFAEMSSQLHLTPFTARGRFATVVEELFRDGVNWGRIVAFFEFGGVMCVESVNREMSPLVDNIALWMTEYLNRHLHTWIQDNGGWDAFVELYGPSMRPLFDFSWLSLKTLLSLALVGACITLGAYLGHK
Chain of E3 ubiquitin-protein ligase Mdm2 (Mus musculus, UniProt P23804) (P23804 whole entry): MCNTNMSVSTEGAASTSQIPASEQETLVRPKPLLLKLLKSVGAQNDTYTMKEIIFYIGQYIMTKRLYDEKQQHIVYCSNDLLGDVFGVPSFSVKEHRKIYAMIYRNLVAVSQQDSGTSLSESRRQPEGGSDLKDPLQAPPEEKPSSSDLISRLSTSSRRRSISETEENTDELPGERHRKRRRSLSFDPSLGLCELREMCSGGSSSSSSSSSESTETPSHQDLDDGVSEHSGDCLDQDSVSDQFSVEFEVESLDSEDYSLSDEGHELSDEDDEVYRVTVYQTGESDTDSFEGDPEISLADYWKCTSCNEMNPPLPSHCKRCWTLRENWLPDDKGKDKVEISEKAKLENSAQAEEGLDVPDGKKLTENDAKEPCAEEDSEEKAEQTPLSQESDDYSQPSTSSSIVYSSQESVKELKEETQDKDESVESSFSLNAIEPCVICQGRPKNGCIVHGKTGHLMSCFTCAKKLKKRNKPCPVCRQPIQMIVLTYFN
Chain of Induced myeloid leukemia cell differentiation protein Mcl-1 (Q07820 whole entry): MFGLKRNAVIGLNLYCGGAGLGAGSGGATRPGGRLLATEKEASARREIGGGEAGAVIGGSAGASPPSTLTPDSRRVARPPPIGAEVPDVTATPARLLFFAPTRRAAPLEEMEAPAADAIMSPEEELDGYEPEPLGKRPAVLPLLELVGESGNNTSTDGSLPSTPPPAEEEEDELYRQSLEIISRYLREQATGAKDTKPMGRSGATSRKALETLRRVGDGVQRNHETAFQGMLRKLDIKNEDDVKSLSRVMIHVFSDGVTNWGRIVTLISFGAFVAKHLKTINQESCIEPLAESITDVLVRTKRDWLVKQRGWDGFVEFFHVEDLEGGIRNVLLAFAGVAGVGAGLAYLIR
Chain of E3 ubiquitin-protein ligase Mdm2 (Canis lupus familiaris, UniProt P56950) (P56950 whole entry): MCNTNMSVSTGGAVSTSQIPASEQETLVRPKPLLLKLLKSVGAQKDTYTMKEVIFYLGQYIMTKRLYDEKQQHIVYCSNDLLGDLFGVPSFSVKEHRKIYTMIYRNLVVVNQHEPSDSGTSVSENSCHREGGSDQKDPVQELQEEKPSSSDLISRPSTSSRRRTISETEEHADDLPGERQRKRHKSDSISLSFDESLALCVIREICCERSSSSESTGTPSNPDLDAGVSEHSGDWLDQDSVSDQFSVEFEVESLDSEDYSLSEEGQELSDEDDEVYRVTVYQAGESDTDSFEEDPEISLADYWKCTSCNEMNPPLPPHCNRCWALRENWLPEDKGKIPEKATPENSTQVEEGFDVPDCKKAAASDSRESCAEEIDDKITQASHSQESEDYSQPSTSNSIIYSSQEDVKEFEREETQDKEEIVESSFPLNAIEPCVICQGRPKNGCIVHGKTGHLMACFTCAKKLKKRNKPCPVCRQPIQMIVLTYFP

COc1cc2c(cc1OC(C)C)[C@H](c1ccc(Cl)cc1)N(c1ccc(N(C)C[C@H]3CC[C@H](N4CCN(C)C(=O)C4)CC3)cc1)C(=O)C2 [CGM-097]
Tmax [1]: 1.3 h
AUC at 24 h [2]: 421 µM·h
inhibition (Rattus norvegicus [3]): Active
Ki [4]: 65.9 nM
inhibition (Rattus norvegicus [5]): Active
Cmax [6]: 251 nM
F (Cynomolgus monkey [7]): 57%
growth inhibition (GI) (SJSA-1 [8]): Dose-dependent effect
Activity (Rattus norvegicus [9]): 1.8%
Activity (Rattus norvegicus [10]): Non-toxic
AUC at 24 h [11]: 230 µM·h
Vdss (Rattus norvegicus [12]): 6.4 L/kg
F (Rattus norvegicus [13]): 81%
Activity (Rattus norvegicus [14]): 4.5%
Activity (Rattus norvegicus [15]): Toxic
IC50 [16]: > 50 µM
Vd [17]: 4.2 L/kg
IC50 [18]: > 50 µM
IC50 [19]: > 50 µM
AUC (Mus musculus [20]): 3.337 µM·h
IC50 [21]: 353 nM
Activity (Rattus norvegicus [22]): Toxic
inhibition (Rattus norvegicus [23]): Active
Ki [24]: 20.5 nM
AUC (Rattus norvegicus [25]): 2779 nmol·h/L
logP [26]: 5.8
Activity (Rattus norvegicus [27]): Non-toxic
AUC at 24 h [28]: 34 µM·h
F (Mus musculus [29]): 71%
fraction unbound [30]: < 0.01
growth inhibition (GI) (SJSA-1 [31]): Dose-dependent effect
GI50 (SJSA-1 [32]): 350 nM
AUC at 24 h [33]: 616 µM·h
Activity (Rattus norvegicus [34]): 2.8%
Activity (Rattus norvegicus [35]): Toxic
IC50 (HCT-116): 16 µM
AUC at 48 h [36]: 1040 µM·h
Activity (Rattus norvegicus [37]): Toxic
Activity (Rattus norvegicus [38]): 3.4%
half-life [39]: 384 min
AUC (Cynomolgus monkey [40]): 3.73 µM·h
Activity (Rattus norvegicus [41]): Non-toxic
